In ChEMBL document CHEMBL1132231, “New generation dopaminergic agents. 6. Structure-activity relationship studies of a series of 4-(aminoethoxy)indole and 4-(aminoethoxy)indolone derivatives based on the newly discovered 3-hydroxyphenoxyethylamine D2 template” (J Med Chem, 1999):

Assays:
[1] = target: T1, 5-hydroxytryptamine receptor 1A (Rattus norvegicus, UniProt P19327); test: In vitro binding affinity towards 5-hydroxytryptamine 1A receptor by the displacement of [3H]8-OH-DPAT radioligand in rat hippocampal homogenates; format: tissue-based, Hippocampus
T1 sequence (P19327 whole entry): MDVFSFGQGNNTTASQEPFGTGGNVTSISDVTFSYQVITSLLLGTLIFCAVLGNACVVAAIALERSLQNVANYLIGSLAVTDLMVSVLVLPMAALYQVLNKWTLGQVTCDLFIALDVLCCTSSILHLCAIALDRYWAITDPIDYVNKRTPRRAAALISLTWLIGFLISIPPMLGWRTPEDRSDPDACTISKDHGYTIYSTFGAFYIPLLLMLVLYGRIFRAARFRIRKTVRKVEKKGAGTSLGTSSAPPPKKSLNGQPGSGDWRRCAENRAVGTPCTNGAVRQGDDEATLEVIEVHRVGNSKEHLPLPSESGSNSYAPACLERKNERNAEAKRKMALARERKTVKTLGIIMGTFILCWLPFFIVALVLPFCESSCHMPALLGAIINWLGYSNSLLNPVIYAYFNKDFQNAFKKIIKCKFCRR

[2] = target: T2, Adrenergic receptor alpha-1 (Rattus norvegicus, UniProt P15823+P23944+P43140); test: In vitro binding affinity towards alpha-1 adrenergic receptor by the displacement of [3H]prazosin radioligand in rat cortical homogenates
T2 sequence (P15823 whole entry): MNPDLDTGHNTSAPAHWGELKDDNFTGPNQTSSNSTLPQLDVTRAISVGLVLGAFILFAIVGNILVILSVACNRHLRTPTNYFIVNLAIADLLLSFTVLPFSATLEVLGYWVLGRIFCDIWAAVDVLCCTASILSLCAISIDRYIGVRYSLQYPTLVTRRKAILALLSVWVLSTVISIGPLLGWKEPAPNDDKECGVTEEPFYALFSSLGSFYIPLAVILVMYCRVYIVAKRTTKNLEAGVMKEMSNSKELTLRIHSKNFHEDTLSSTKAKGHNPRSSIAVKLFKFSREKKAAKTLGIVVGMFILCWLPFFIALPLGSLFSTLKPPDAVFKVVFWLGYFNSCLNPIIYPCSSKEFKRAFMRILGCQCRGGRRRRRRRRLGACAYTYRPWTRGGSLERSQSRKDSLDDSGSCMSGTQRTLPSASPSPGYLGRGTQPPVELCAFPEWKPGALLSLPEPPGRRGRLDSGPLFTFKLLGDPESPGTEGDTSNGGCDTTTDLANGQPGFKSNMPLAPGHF
T2 sequence (P23944 whole entry): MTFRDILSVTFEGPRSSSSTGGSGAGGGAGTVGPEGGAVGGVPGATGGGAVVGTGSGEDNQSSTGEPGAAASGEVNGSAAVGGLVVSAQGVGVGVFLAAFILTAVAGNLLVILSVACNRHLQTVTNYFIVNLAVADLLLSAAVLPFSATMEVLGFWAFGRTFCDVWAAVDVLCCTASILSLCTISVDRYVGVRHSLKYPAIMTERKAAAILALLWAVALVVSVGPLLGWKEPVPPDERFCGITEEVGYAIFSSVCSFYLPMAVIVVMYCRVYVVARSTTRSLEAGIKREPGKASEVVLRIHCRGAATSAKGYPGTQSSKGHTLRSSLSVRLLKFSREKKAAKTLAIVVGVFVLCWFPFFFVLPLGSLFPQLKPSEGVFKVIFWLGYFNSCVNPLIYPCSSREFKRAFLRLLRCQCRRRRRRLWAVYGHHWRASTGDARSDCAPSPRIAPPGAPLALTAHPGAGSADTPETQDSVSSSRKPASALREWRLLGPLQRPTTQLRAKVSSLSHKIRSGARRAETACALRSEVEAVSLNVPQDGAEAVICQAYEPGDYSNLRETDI
T2 sequence (P43140 whole entry): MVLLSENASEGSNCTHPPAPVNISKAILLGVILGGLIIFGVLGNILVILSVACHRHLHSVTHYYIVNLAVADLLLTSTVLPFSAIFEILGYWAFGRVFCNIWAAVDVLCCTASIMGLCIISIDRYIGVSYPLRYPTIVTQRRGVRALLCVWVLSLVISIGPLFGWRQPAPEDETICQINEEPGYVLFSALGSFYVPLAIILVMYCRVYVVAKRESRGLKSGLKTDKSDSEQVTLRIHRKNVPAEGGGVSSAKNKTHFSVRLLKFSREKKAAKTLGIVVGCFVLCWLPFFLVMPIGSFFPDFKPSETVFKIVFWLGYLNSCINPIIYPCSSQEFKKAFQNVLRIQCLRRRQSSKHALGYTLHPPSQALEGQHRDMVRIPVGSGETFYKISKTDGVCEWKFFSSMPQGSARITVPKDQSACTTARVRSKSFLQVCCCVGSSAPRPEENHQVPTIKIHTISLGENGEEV
Method in brief: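 Rat cortical homogenates labelled with [3H]prazosin (0.2 nM), incubated 30 min at 25 °C. Stopped with cold 50 mM Tris pH 7.4, then rapid filtration. Triplicate, at least eight concentrations. Nonlinear regression gave IC50, converted to apparent Ki by Cheng-Prusoff. Means of at least two experiments ± SEM; values without SEM are single determinations.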

D(2) dopamine receptor [3] = target: T3, D(2) dopamine receptor (Rattus norvegicus, UniProt P61169); test: In vitro high binding affinity towards Dopamine receptor D2 by the displacement of [3H]quinpirole radioligand in rat striatal membranes; format: cell membranes, Membrane
[4] = target: D(2) dopamine receptor (Rattus norvegicus) (UniProt P61169); test: Ratio of Dopamine D2 receptor (low)and Dopamine D2 receptor (high)
Method in brief: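 Ratio Ki(low)/Ki(high). Ki(low) comes from displacement of 1 nM [3H]spiperone in striatal membranes with 1 mM GppNHp and NaCl, 37 °C for 5 min. […] Both Ki values derived by Cheng-Prusoff from nine concentrations in triplicate; the ratio serves as an estimate of intrinsic activity.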

D(2) dopamine receptor [5] = target: T3, D(2) dopamine receptor; test: In vitro low binding affinity towards Dopamine receptor D2 by the displacement of [3H]spiperone radioligand in rat striatal membranes; format: cell membranes, Membrane
[6] = target: T2, Adrenergic receptor alpha-1; test: In vitro binding affinity towards Alpha-1 adrenergic receptor by the displacement of [3H]prazosin radioligand in rat cortical homogenates

Chain of D(2) dopamine receptor (Rattus norvegicus) (P61169 whole entry): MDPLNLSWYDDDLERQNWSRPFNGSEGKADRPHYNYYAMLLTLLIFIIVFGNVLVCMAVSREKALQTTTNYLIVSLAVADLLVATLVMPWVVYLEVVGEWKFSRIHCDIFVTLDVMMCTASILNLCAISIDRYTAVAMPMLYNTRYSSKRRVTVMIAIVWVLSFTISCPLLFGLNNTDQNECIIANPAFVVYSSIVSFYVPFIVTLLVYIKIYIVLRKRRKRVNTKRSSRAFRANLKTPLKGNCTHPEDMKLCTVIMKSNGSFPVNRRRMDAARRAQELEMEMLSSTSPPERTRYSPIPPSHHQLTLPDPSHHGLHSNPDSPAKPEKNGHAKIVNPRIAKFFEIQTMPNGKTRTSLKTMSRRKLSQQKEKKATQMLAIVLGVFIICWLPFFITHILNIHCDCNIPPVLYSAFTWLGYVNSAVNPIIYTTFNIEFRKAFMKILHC
T3 sequence (P61169 whole entry): as above

| SMILES | Ki [1] [nM] | Ki [2] [nM] | Ki (D(2) dopamine receptor [3]) [nM] | Ratio [4] | Ki (D(2) dopamine receptor [5]) [nM] | Ki [6] [nM] |
| --- | --- | --- | --- | --- | --- | --- |
| O=C(c1c[nH]c2c(Cl)ccc(OCCNCc3ccccc3)c12)C(F)(F)F | 51 | 97.5 | – | – | – | – |
| Clc1ccc(OCCNCc2cccs2)c2c(Cl)c[nH]c12 | – | – | 12.3 | 3 | 38.4 | – |
| Cc1ccc(CNCCOc2ccc(Cl)c3c2CC(=O)N3)cc1 | 1170 | 334 | 0.64 | 9 | 5.5 | – |
| c1ccc(CNC[C@H]2CCc3ccc4[nH]ccc4c3O2)cc1 | 0.4 | – | 1.9 | – | 35.9 | 24 |
| O=C1Cc2c(OCCN3Cc4ccccc4C3)ccc(F)c2N1 | 13 | 268 | 2.08 | 7 | 16 | – |
| O=C1Cc2c(OCCNCc3ccccc3)ccc(Cl)c2N1 | 2660 | 350 | 0.41 | 7 | 2.8 | – |
| O=C1Cc2c(OCCN3Cc4ccccc4C3)ccc(Cl)c2N1 | 41 | – | 0.44 | – | 2.85 | 85 |
| O=C1Cc2c(OCCNCC3CCCCC3)ccc(F)c2N1 | 17 | – | 0.65 | – | 5.6 | 380 |
| O=C1Cc2c(cccc2OCCNCCCCc2ccccc2)N1 | 1.9 | 13 | 0.23 | 9 | 2.06 | – |
| O=C1Cc2c(OCCN3CCc4ccccc4C3)ccc(Cl)c2N1 | 17 | 143 | 0.55 | 8 | 4.27 | – |
| c1ccc(CCCCNCCOc2cccc3[nH]ccc23)cc1 | 0.4 | 11.5 | 5.3 | 3 | 14.4 | – |
| CNCCOc1cccc2c1CC(=O)N2 | 276 | 1057 | 2 | 74 | 147 | – |
| O=C1Cc2c(OCCNCc3cccs3)ccc(Cl)c2N1 | 59 | – | – | – | – | 5 |
| O=C1Cc2c(OCCNCc3ccc4ccccc4c3)ccc(F)c2N1 | 121 | 154 | 0.63 | 14 | 9 | – |
| CN(CCCC(=O)c1ccc(F)cc1)CCOc1cccc2c1CC(=O)N2 | 253 | 9.5 | 3.1 | 8 | 24.1 | – |
| Clc1ccc(OCCNCc2ccccc2)c2c(Cl)c[nH]c12 | 219 | 66 | 7 | 3 | 19.9 | – |
| O=C1Cc2c(OCCNCc3ccc(F)cc3)ccc(Cl)c2N1 | 6560 | 431 | 1.3 | 11 | 13.8 | – |
| Clc1ccc(CNCCOc2ccc(Cl)c3[nH]cc(Cl)c23)cc1 | – | 458 | 77.1 | 0.4 | 29.8 | – |
| O=C1Cc2c(OCCNCc3cccc(-c4ccccc4)c3)ccc(F)c2N1 | 625 | – | – | – | – | 2899 |
| O=C1Cc2c(OCCNCc3ccc(-c4ccccc4)cc3)ccc(Cl)c2N1 | 38 | 268 | 17.4 | 3 | 46.7 | – |
| Clc1ccc(OCCNCc2ccccc2)c2cc[nH]c12 | 193 | 138.5 | 7.4 | 2 | 14.4 | – |
| NCCOc1ccc(F)c2c1CC(=O)N2 | 25 | 25 | 12.1 | 76 | 916 | – |
| CN(CCOc1ccc(Cl)c2c1CC(=O)N2)Cc1ccccc1 | 8 | 41 | 2.6 | 9 | 23.4 | – |
| CCCCNCCOc1ccc(Cl)c2c1CC(=O)N2 | – | 11 | 0.84 | 17 | 14.6 | – |
| Fc1ccc(CNCCOc2ccc(Cl)c3[nH]cc(Cl)c23)cc1 | 685 | 229 | 50 | 1 | 59.5 | – |
| Oc1cccc(OCCNCc2ccccc2)c1 | 1780 | 5291 | – | 32 | 115 | – |
| O=C1Cc2c(OCCNCCCc3c[nH]c4ccccc34)ccc(F)c2N1 | 12 | 26 | 0.15 | 20 | 3.03 | – |
| O=C1Cc2c(ccc3c2O[C@@H](CNCc2ccccc2)CC3)N1 | 8.5 | 165 | 0.14 | 42 | 5.9 | – |
| Oc1ccc2c(c1)O[C@@H](CNCc1ccccc1)CN2 | – | – | 6.7 | – | 130 | – |
